Experiment [1] deals with MCF7. The experiment in a line: Growth inhibition of human MCF7 cells after 4 days by MTT assay in presence of 5% heat-inactivated fetal bovine serum treated with dextran-coated charcoal and 17-beta-estradiol. The note with it: MCF7, 96 h. The experiment is classed as functional, cell-based. For orientation: Tetrazolium dyes change colour on reduction, which living cells bring about.

Experiment [2] has as its system MCF7. The experiment in a line: Growth inhibition of human MCF7 cells at 10 uM after 4 days by MTT assay in presence of 10% fetal bovine serum relative to control. The note with it: MCF7, 96 h, read-out: GI. The experiment is classed as functional. In a few lines:
(§1)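 LNCaP or MCF-7 cells in MEM with 10% FBS were given test compound at 10 µM or 0.1% DMSO vehicle; MCF-7 exposure was four days. MTT read-out at 550 nm. Inhibition was calculated as (OD vehicle − OD test) × 100 / OD vehicle. Values are mean ± SEM, n = 4, ANOVA versus vehicle.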

Experiment [3] has as its system LNCaP. Kind of experiment: Growth inhibition of human LNCAP cells after 4 days by MTT assay in presence of 10% fetal bovine serum. The experiment is classed as functional, cell-based. The note with it: 96 h. The essentials: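 LNCaP cells were cultured in MEM with 10% FBS in 96-well plates against 0.1% DMSO vehicle. Viable cells were estimated by MTT conversion to formazan, read as absorbance at 550 nm. IC50 was derived from growth inhibition relative to vehicle. Values are mean ± SEM.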

Experiment [4] relates to MCF7. Kind of experiment: Growth inhibition of human MCF7 cells at 10 uM after 4 days by MTT assay in presence of 5% heat-inactivated fetal bovine serum treated with dextran-coated charcoal and 17-beta-estradiol relative to ICI-182780. Format: functional. To be noted: MCF7, 96 h, read-out: GI. The essentials:
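MCF-7 cells in MEM with 5% dextran-coated-charcoal-treated heat-inactivated FBS plus 1 nM 17β-estradiol were exposed for four days to test compound (10 µM), ICI 182,780 (1 µM) or vehicle. MTT absorbance was read at 550 nm. Effect was calculated as (OD vehicle − OD test) × 100 / (OD vehicle − OD ICI 182,780). Values are mean ± SEM of at least three assays.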

Experiment [5] concerns LNCaP. Kind of experiment: Growth inhibition of human LNCAP cells at 10 uM after 4 days by MTT assay in presence of 10% fetal bovine serum relative to control. The experiment is classed as functional. To be noted: 96 h, read-out: GI. The essentials:
as §1

The test system of experiment [6] is MCF7. Kind of experiment: Growth inhibition of human MCF7 cells after 4 days by MTT assay in presence of 10% fetal bovine serum. Format: functional, cell-based. To be noted: MCF7, 96 h.
A further experiment concerns HeLa. The experiment in a line: Cytotoxicity against human HeLa cells. The experiment is classed as functional, cell-based.
Another experiment has as its system K562. Kind of experiment: Cytotoxicity against human K562 cells. Format: functional, cell-based.
For experiment [7], the system named is LNCaP. The experiment in a line: Growth inhibition of human LNCAP cells at 1 uM after 4 days by MTT assay. The experiment is classed as functional. The note with it: 96 h, read-out: GI.
For experiment [8], the system named is MCF7. The experiment in a line: Growth inhibition of human MCF7 cells at 1 uM after 4 days by MTT assay. Format: functional. The note with it: MCF7, 96 h, read-out: GI.
The test system of experiment [9] is MCF7. Kind of experiment: Cytotoxicity against human MCF7 cells after 4 days by MTT assay. The experiment is classed as functional, cell-based. To be noted: MCF7, 96 h. The essentials:
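MCF-7 cells in minimal essential medium, with either 10% FBS or 5% dextran-charcoal-treated FBS plus 1 nM 17β-estradiol, were exposed to secosterols for four days. Vehicle was 0.1% DMSO. Read-out was MTT formazan absorbance at 550 nm, expressed as % of vehicle. IC50 was derived from growth inhibition, mean ± SEM of ≥3 independent assays.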

Experiment [10] has as its system LNCaP. The experiment in a line: Cytotoxicity against human LNCAP cells after 4 days by MTT assay. Format: functional, cell-based. To be noted: 96 h. In a few lines: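 LNCaP cells grown in minimal essential medium with 10% FBS, exposed to secosterols for four days in 96-well plates, with 0.1% DMSO as vehicle. Viable cells were estimated from MTT conversion to formazan, read at 550 nm. Absorbance was expressed relative to vehicle (100%), and IC50 was taken from growth inhibition, mean ± SEM of ≥3 independent assays.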

Turning to `CCC(C)/C=C/[C@@H](C)[C@H]1CC[C@@H](C2=C[C@H](O)[C@H]3C[C@@H](O)CC[C@]3(C)C2=O)[C@]1(C)CCOC(C)=O` (some centres not stated), the IC50 stood at 5.4 µM in the experiment on MCF7 [1], 5.4 µM in the experiment with LNCaP [3] and 7 µM with MCF7 [6]. Besides, the inhibition of growth at 10 µM in the experiment on MCF7 [2] is 49%; in the experiment on MCF7 [4], 90%; with LNCaP [5] it was 83%.

Turning to `CC(=O)OCC[C@]1(C)[C@@H]([C@H](C)/C=C\C(C)C(C)C)CC[C@H]1C1=C[C@H](O)[C@H]2C[C@@H](O)CC[C@]2(C)C1=O` (some centres not stated), the IC50 in the experiment with MCF7 [1] was 6 µM; with LNCaP [3], 6.7 µM. Moreover, the inhibition of growth at 10 µM came out at 27% in the experiment with MCF7 [2], 62% with MCF7 [4] and 45% in the experiment on LNCaP [5].

With `CC(=O)OCC[C@]1(C)[C@@H]([C@H](C)/C=C/C(C)C)CC[C@H]1C1=C[C@H](O)[C@H]2C[C@@H](O)CC[C@]2(C)C1=O`, the IC50 with MCF7 [1] was determined as 7.4 µM; in the experiment on LNCaP [3], 7 µM; in the experiment with HeLa, 7 µM; in the experiment on K562, 6.5 µM; in the experiment on MCF7 [6], 7.6 µM. For the same compound, the inhibition of growth at 10 µM in the experiment with MCF7 [2] amounted to 34%; in the experiment with MCF7 [4], 86%; with LNCaP [5], 76%.

As for `C=C(CC[C@@H](C)[C@H]1CC[C@@H](C2=C[C@H](O)[C@H]3C[C@@H](O)CC[C@]3(C)C2=O)[C@]1(C)CCOC(C)=O)C(C)C`, the half-maximal inhibitory concentration (IC50) with MCF7 [1] was 3.8 µM. Also, the inhibition of growth at 10 µM in the experiment with MCF7 [2] was ≤ 10%; in the experiment with MCF7 [4], 50%; in the experiment on LNCaP [5], ≤ 10%.

Regarding `C[C@]12CC[C@@H]3c4ccc(O)cc4C[C@@H](CCCCCCCCC[S+]([O-])CCCC(F)(F)C(F)(F)F)[C@H]3[C@@H]1CC[C@@H]2O` (some centres not stated) [FULVESTRANT], the inhibition of growth at 1 µM in the experiment with LNCaP [7] and in the experiment with MCF7 [8] was 100% throughout. Moreover, the IC50 in the experiment on MCF7 [9] and in the experiment with LNCaP [10] was 0.018 µM throughout.

The IC50 is the concentration that gives 50% inhibition.

Source of the values: ChEMBL document CHEMBL1152947, “9,11-Secosterols with antiproliferative activity from the gorgonian Eunicella cavolini” (Bioorg Med Chem, 2009).
